# Source: PMC9719863 (Molecular Metabolism, 2022)
# pEC50: −log10 of the molar value. *1 amine or outer side, *2 acyl side, *3 side chain or, on linkers, in order; H or OH if unused. Where a SMILES comes first, the peptide text is derived from it. Side-chain parts run from the residue outwards. The star is where a group is joined. γGlu = O=C(O)[C@H](CCC(=O)[*:2])N[*:1]; Palmitoyl = CCCCCCCCCCCCCCCC(=O)*
# What was measured:
# hGLP-1R = hGLP-1R (Homo sapiens, UniProt P43220); experiment: cAMP CRE-luciferase assay in BHK cells expressing GLP-1R; format: cell-based
# Procedure, shortened: (§1)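 Stably transfected BHK cells carried receptor plus CRE-firefly luciferase reporter, seeded 5,000/well overnight, then DPBS-washed. 12-point dilutions in DMEM (no phenol red), 10 mM HEPES, 1% ovalbumin, 0.1% Pluronic F-68, ± EC80 native ligand (antagonist mode), 3 h, 37 °C. Luminescence read after SteadyLite, 30 min RT. EC50/IC50 by nonlinear regression of log concentration vs response; duplicate experiment.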
# DIO male C57BL/6 J mice = experiment: Chronic once-daily dosing study on body weight in DIO mice; format: in vivo, mouse; conditions: for Percent change in body weight: 27-28 d, n = 8
# Procedure, shortened: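 DIO male C57BL/6J mice (58% fat, high-sugar diet, ~12 weeks; >55 g) housed 4/cage at 22 °C on a 12 h light–dark cycle. Groups of n = 8 were normalized for body weight. Test compound was given SC once daily in the light cycle for 28 days, in pH 7.4 vehicle (0.05% polysorbate-80, 50 mM sodium phosphate, 70 mM NaCl). Body weight was taken every other day before dosing, as % change from initial.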
# intact human islets = experiment: Human islet perifusion, insulin secretion; format: cell-based; conditions: islets from two human donors, 7 1 uM, 4 technical replicates per donor
# Procedure, shortened: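 Islets from human donors (purity ≥80%) recovered overnight in RPMI with 6.7 mM glucose and 10% FBS, then used within 4 days. 75 handpicked islets per chamber in KRPH buffer (2.7 mM glucose, pH 7.4). Equilibrated 48 min (1% then 0.1% BSA), then perifused in intervals with 1 uM antagonist in KRPH + 0.1% BSA. Insulin measured by Lumit immunoassay.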
# mGcgR = mGcgR (Mus musculus, UniProt Q61606); experiment: cAMP CRE-luciferase assay in BHK cells expressing glucagon receptor; format: cell-based
# Procedure, shortened: as §1
# mGLP-1R = molecular target: T1, mGLP-1R (Mus musculus, UniProt O35659); experiment: cAMP CRE-luciferase assay in BHK cells expressing GLP-1R; format: cell-based; conditions: antagonist mode, compared with hGLP-1R
# T1 sequence (O35659 22-463): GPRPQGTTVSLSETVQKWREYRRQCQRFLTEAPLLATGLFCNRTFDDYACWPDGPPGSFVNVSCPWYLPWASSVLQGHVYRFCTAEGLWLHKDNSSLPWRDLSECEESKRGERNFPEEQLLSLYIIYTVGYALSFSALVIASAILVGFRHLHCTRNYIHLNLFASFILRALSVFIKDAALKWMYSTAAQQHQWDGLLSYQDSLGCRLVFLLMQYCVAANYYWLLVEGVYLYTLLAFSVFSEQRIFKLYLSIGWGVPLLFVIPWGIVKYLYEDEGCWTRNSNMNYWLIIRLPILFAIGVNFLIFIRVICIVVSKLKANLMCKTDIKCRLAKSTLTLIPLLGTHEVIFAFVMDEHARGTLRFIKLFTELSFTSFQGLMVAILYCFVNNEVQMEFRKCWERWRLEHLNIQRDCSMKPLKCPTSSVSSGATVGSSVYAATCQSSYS
# Procedure, shortened: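 Stably transfected BHK cells with receptor and CRE-firefly luciferase reporter, 5,000 cells/well, incubated overnight and washed in DPBS. Exposed 3 h at 37 °C to a 12-point serial dilution of test compound with EC80 native ligand, in DMEM (no phenol red) with 10 mM HEPES, 1% ovalbumin, 0.1% Pluronic F-68.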
# hGIPR = molecular target: T2, hGIPR (Homo sapiens, UniProt P48546); experiment: cAMP CRE-luciferase assay in BHK cells expressing GIPR; format: cell-based; conditions: agonist mode, without native ligand
# T2 sequence (P48546 22-466): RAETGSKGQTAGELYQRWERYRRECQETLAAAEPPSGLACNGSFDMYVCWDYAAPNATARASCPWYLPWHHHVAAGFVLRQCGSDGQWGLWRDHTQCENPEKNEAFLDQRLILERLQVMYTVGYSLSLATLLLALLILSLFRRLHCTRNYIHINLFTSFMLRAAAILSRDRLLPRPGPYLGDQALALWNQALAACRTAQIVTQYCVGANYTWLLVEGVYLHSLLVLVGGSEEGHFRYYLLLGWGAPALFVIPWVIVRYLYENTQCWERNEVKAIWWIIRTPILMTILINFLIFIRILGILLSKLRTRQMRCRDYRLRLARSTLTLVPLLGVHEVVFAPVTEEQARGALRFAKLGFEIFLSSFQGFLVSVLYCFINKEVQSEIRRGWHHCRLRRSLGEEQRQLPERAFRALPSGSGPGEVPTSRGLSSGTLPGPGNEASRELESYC
# hGcgR = hGcgR (Homo sapiens, UniProt P47871); experiment: cAMP CRE-luciferase assay in BHK cells expressing glucagon receptor; format: cell-based
# Procedure, shortened: as §1
# DIO mice [1] = experiment: Oral glucose tolerance test; format: in vivo, mouse; conditions: high dose (1500 nmol/kg) SC prior to oral gavage of glucose 2.5 g/kg, n = 8 per group
# Procedure, shortened: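 DIO male C57BL/6J mice (58% fat, high-sugar diet ≥16 weeks), fasted 6 h with water available. Antagonist injected 2 h before oral gavage of 2.5 g/kg glucose (20% solution). Tail-vein blood glucose measured from baseline; glucose integrated AUC derived.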
# DIO mice [2] = experiment: Intraperitoneal glucose tolerance test; format: in vivo, mouse; conditions: IPGTT (Figure 6C,D) and oral glucose tolerance test (Supplemental figure 3)
# Procedure, shortened: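 Male C57BL/6J mice on 58% fat, high-sugar diet for ≥16 weeks, fasted 6 h. Antagonist (500 or 1500 nmol/kg) injected 2 h before glucose; semaglutide 2 nmol/kg injected 1 h before. Glucose 2.5 g/kg (20% solution) given i.p. or by oral gavage. Tail-vein glucose measured from baseline.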
# mGIPR = molecular target: T3, mGIPR (Mus musculus, UniProt Q0P543); experiment: cAMP CRE-luciferase assay in BHK cells expressing GIPR; format: cell-based
# T3 sequence (Q0P543 19-460): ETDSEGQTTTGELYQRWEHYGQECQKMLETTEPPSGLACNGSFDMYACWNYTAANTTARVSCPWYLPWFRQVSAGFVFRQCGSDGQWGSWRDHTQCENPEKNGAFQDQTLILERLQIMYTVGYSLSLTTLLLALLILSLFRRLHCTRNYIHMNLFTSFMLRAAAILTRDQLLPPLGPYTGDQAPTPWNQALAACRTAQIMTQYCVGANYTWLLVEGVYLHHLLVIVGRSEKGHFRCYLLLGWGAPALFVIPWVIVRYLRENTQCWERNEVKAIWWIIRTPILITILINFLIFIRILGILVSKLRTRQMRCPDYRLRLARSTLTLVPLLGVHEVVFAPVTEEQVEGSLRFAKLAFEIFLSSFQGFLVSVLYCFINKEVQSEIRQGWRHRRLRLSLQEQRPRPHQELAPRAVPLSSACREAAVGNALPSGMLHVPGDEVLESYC
# Pharmacokinetic = format: in vivo; conditions: male, C57BL/6 J, mouse, plasma, sc, 500 nmol/kg
# Procedure, shortened: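 Male C57BL/6J mice fed 58% fat, high-sugar diet ≥16 weeks (61–74 g) received one SC dose of 500 nmol/kg, n = 4. Plasma sampled 5 min to 72 h, methanol-precipitated (14-fold), centrifuged, diluted 3-fold in 0.1% formic acid, and quantified by LC-MS selected ion monitoring against plasma standards (0.5–4000 nM). Parameters derived noncompartmentally with sparse sampling.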
# DIO mice [3] = conditions: with the GLP-1R agonist liraglutide; cited from earlier work
# Sequence of mGcgR (Q61606 27-485): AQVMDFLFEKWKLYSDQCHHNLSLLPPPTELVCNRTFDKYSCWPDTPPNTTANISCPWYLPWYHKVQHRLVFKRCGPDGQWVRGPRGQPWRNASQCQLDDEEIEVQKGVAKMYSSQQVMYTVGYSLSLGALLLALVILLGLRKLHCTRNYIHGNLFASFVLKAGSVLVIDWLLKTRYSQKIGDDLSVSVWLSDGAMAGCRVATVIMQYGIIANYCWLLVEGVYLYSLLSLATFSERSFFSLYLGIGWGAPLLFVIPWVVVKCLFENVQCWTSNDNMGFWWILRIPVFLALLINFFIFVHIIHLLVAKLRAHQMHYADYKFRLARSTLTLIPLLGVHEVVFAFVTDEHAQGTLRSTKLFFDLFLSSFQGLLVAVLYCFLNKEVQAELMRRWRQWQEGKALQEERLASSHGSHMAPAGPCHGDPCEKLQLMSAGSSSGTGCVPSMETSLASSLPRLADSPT
# Sequence of hGLP-1R (P43220 24-463): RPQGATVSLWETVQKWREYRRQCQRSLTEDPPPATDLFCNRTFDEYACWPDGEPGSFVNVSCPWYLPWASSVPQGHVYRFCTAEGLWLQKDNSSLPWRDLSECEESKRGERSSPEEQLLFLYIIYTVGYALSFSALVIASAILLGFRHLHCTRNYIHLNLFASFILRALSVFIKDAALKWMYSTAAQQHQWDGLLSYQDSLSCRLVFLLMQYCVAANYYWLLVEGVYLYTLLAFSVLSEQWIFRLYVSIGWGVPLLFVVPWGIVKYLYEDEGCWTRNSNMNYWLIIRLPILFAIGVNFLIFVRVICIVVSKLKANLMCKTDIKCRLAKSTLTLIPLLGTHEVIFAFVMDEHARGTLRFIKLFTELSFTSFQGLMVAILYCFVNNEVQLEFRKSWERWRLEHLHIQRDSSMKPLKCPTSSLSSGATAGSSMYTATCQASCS
# Sequence of hGcgR (P47871 26-477): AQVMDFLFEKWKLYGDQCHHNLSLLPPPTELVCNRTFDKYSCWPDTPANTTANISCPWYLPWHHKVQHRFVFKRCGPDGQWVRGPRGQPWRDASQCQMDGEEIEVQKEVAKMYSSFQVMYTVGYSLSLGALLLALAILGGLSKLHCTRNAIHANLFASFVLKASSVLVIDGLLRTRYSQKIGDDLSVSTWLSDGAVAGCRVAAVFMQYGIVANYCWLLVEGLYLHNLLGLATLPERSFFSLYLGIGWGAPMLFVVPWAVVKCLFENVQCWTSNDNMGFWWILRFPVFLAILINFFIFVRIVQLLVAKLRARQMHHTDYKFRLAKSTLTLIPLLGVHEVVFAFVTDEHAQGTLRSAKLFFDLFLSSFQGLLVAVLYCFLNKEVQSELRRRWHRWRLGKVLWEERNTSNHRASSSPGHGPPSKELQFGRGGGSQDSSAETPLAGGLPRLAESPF
Compound,"Agonism at hGLP-1R (maximal) (hGLP-1R; agonist mode, Figure 3C)","% inhibition of native GLP-1 action, hGLP-1R (hGLP-1R; antagonist mode)","Glucose iAUC in IPGTT on day 26, high dose (DIO male C57BL/6 J mice; 7 alone 1500 nmol/kg/d, 24 h after compound injection)",Percent change in body weight (DIO male C57BL/6 J mice; 7 at 500 nmol/kg/d SC once daily),Percent change in body weight (DIO male C57BL/6 J mice; 7 at 1500 nmol/kg/d SC once daily),"Fasted insulin (DIO male C57BL/6 J mice; 6 h fast on day 27 of treatment, plasma)","Glucose control in IPGTT on day 26 (DIO male C57BL/6 J mice; 24 h after compound injection, semaglutide 2 nmol/kg/d, semaglutide plus 7, 7 alone 500 nmol/kg/d)",Insulin secretion in response to GIPR antagonist alone (high glucose) (intact human islets),pEC50 (mGcgR),Antagonism at mGcgR (mGcgR; antagonist mode vs glucagon),Antagonism at mGLP-1R (mGLP-1R),Agonism at the hGIPR (cAMP production by peptide alone) (hGIPR),pEC50 (hGcgR),Glucose control in OGTT (endogenous incretin action) (DIO mice [1]),Effect on semaglutide mediated reductions in blood glucose (DIO mice [2]),"Agonism at the mGIPR (cAMP production by peptide alone) (mGIPR; agonist mode, without native ligand)",half-life (Pharmacokinetic),Fold less potent at mGIPR than 7 in vitro (mGIPR; 13 compared with 7),AUC (Pharmacokinetic),Weight loss when co-administrated with liraglutide (DIO mice [3])
"CCCCCCCCCCCCCCCC(=O)N[C@@H](CCC(=O)NCCCC[C@H](NC(=O)[C@H](Cc1ccc(O)cc1)NC(=O)[C@H](CC(=O)O)NC(=O)[C@H](CO)NC(=O)[C@@H](NC(=O)[C@H](Cc1ccccc1)NC(=O)[C@@H](NC(C)=O)[C@@H](C)O)[C@@H](C)CC)C(=O)N[C@H](C(=O)N[C@@H](C)C(=O)N[C@@H](CC(C)C)C(=O)N[C@@H](CC(=O)O)C(=O)N[C@@H](CCCCN)C(=O)N[C@H](C(=O)N[C@@H](CCCNC(=N)N)C(=O)N[C@@H](CCC(N)=O)C(=O)N[C@@H](CCC(N)=O)C(=O)N[C@@H](CCC(=O)O)C(=O)N[C@@H](Cc1ccccc1)C(=O)N[C@H](C(=O)N[C@@H](CC(N)=O)C(=O)N[C@@H](Cc1c[nH]c2ccccc12)C(=O)N[C@@H](CC(C)C)C(=O)N[C@@H](CC(C)C)C(=O)N[C@@H](C)C(=O)N[C@@H](CCC(N)=O)C(=O)N[C@@H](CCCCN)C(=O)NCC(=O)O)C(C)C)[C@@H](C)CC)[C@@H](C)CC)C(=O)O [Peptide 7, [Nα-Ac, L14, R18, E21] hGIP(5–31)-K11 (γE-C16)]",≤ 20%,68%,numeric but insignificant lowering of glucose iAUC,+2.57%,−2.88%,did not modify reduction in fasting insulin levels seen with semaglutide treatment,significantly improved glucose control compared to controls,"modest and transient, statistically insignificant rise in insulin secretion",< 5.15,no antagonism,less antagonism at the mGLP-1R relative to hGLP-1R,negligible cAMP production as agonists,< 4.92,worsened glucose control,did not affect semaglutide mediated reductions in blood glucose,negligible cAMP production as agonists,8.45 h,–,–,–
"CCCCCCCCCCCCCCCC(=O)N[C@@H](CCC(=O)N[C@@H](CCC(=O)NCCCC[C@H](NC(=O)[C@H](CC(=O)O)NC(=O)[C@H](CO)NC(=O)[C@@H](NC(=O)[C@H](Cc1ccccc1)NC(=O)[C@@H](NC(C)=O)[C@@H](C)O)[C@@H](C)CC)C(=O)N[C@@H](CO)C(=O)N[C@H](C(=O)N[C@@H](C)C(=O)N[C@@H](CC(C)C)C(=O)N[C@@H](CC(=O)O)C(=O)N[C@@H](CCCCN)C(=O)N[C@H](C(=O)N[C@@H](CCCNC(=N)N)C(=O)N[C@@H](CCC(N)=O)C(=O)N[C@@H](CCC(N)=O)C(=O)N[C@@H](CCC(=O)O)C(=O)N[C@@H](Cc1ccccc1)C(=O)N[C@H](C(=O)N[C@@H](CC(N)=O)C(=O)N[C@@H](Cc1c[nH]c2ccccc12)C(=O)N[C@@H](CC(C)C)C(=O)N[C@@H](CC(C)C)C(=O)N[C@@H](C)C(=O)N[C@@H](CCC(N)=O)C(=O)N[C@@H](CCCCN)C(=O)NCC(=O)N[C@@H](CCCCN)C(=O)N[C@@H](CCCCN)C(=O)N[C@@H](CC(N)=O)C(=O)N[C@@H](CC(=O)O)C(=O)N[C@@H](Cc1c[nH]c2ccccc12)C(=O)N[C@@H](CCCCN)C(=O)N[C@@H](Cc1c[nH]cn1)C(=O)N[C@@H](CC(N)=O)C(=O)N[C@H](C(=O)N[C@H](C(=O)N[C@@H](CCC(N)=O)C(N)=O)[C@@H](C)O)[C@@H](C)CC)C(C)C)[C@@H](C)CC)[C@@H](C)CC)C(=O)O)C(=O)O [Peptide 13, [N^α-Ac, L14, R18, E21] hGIP(5–42)-K10 (γEγE-C16)] (Ac-TFISDK([γGlu-γGlu-Palmitoyl])SIALDKIRQQEFVNWLLAQKGKKNDWKHNITQ-NH2)",–,–,–,–,–,–,–,–,–,–,–,–,–,–,–,–,1.12 h,~5 fold,21.1 µM·h,did not improve weight loss
